Assay: Toxicity liver stage against HepG2, at 10uM
Type: cell-based
Design: test concentration 10 uM, cell line HepG2-A16-CD81EGFP
Conditions: human, HepG2-A16-CD81EGFP cells; read-out: INHIBITION
Summary of the method: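 Uninfected HepG2-A16-CD81EGFP cells, 3 × 10^3 per well, 1536-well, plated on prespotted compound at 10 μM final, parasite-free screening media added to match infected plates; puromycin 10 μM positive, DMSO 0.5% negative; run in parallel with 48 h PbLuc assay at 37 °C, 5% CO2; viability by CellTiter-Glo luminescence, normalized to controls.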

Structure (SMILES) | cytotoxicity at 10 µM [%]
COc1cc2nc(C)n(CC(=O)NCC(C)C)c(=O)c2cc1OC | -4.76
CC(=O)c1cccc(NC(=O)Cn2cnc(-c3ccccc3)cc2=O)c1 | -12.3
CS(=O)(=O)N1CCN(c2ccc(Nc3ccccn3)nn2)CC1 | -6.01
N#Cc1cccc(C(=O)N2CC(c3nc(-c4ccc[nH]c4=O)no3)C2)c1 | -4.13
CS(=O)(=O)C1CCN(S(=O)(=O)c2ccc(F)c(F)c2)C1 (configuration not stated) | -9.52
COCCN1CC2(CCN(Cc3ccco3)CC2)c2ccccc21 | 18.3
CCOCC1CC2(CCN(C(=O)CC3=CCCCC3)CC2)CO1 (configuration not stated) | -3.95
Cc1ccc(N2CCC3(CCC(=O)N3)CC2)nn1 | 0.903
CCOCC1CN(C(=O)N2CCCC2)Cc2cnn(C)c21 (configuration not stated) | -0.96
Cc1ccc(CN2CC[C@H]3C[C@H](c4nc(C5CC5)cs4)O[C@@H]3C2)o1 | 3.81
COc1cc(OC)c(-n2nnc(C(=O)O)c2C)cc1Cl | -16.8
CN1C(=O)C(C)(C)COc2cc(NS(=O)(=O)c3ccccc3)ccc21 | -7.89
COCCO[C@@H]1CCN(C(=O)c2ccc(C)o2)[C@@H]1Cc1cnn(C)c1 | -12.8
CCCNC(=O)NC(C)c1ccccn1 (configuration not stated) | -8.26
Cc1nc(NC(=O)C(C)n2ncc(Br)c2C)sc1C (configuration not stated) | 10.3
Cc1ccnc(C2(C)CCCN2S(=O)(=O)c2cccnc2)n1 (configuration not stated) | 5.95
CC(=O)N1CCCC1(C)c1nc(C)no1 (configuration not stated) | 2.71
O=C(O)c1cn2cc(C(F)(F)F)ccc2n1 | 3.52
CN1CCN(C(=O)Cc2csc(-c3ccsc3)n2)C(c2ccccc2)C1 (configuration not stated) | -8.38
Cc1ccnc2c1NC(=O)CN2C(=O)CCc1cccs1 | -19.5
COc1cccc(COC(C)C(=O)NCc2nnc3n2CCC3)c1 (configuration not stated) | 8.67
Cc1cc(NC(=O)N2CCN(C)CC2C)n(C(C)(C)C)n1 (configuration not stated) | 6.3
CC(NC(=O)N1CCC1)c1ccc(S(N)(=O)=O)cc1 (configuration not stated) | -8.64

Structure (SMILES) | cytotoxicity at 10 µM [%]
CC(C)(CNC(=O)C1CCCN(C(N)=O)C1)c1cccc(Cl)c1 (configuration not stated) | 1.75
CC(C1CC1)N(C)Cc1nnc(-c2ccco2)o1 (configuration not stated) | -2.14
Cc1cn2c(n1)CCC(NS(=O)(=O)c1sc(C)nc1C)C2 (configuration not stated) | -20.8
CNC(=O)c1cccc(CCNS(C)(=O)=O)c1 | 13.4
CN(C)c1ccc(C(=O)N2CCCC2c2ccc(Cl)cc2)cc1 (configuration not stated) | 1.21
CN1CCCN(C(=O)NCCNc2ncccc2C#N)CC1 | 6.75
COCCCn1ccc(NC(=O)NCc2cccc(N(C)C)c2)n1 | 2.4
COCC(C)NC(=O)Nc1cc(-c2ccccc2C)nn1CCO (configuration not stated) | -14.3
COc1c(CNCC(O)COc2ccc3c(c2)OCO3)c(C)nn1C (configuration not stated) | 3.07
c1ccc2c(c1)CCC21CN(CCc2ccncc2)CCO1 (configuration not stated) | -0.934
CC(C(=O)N1CCOCC1)N1CCc2cncnc2C1 (configuration not stated) | -5.05
CC(C)(C)CC(=O)NCC(=O)Nc1ccn(Cc2ccccc2)n1 | 7.08
CCC1COCCN1C(=O)NCc1cccc(-c2cnn(C)c2)c1 (configuration not stated) | -1.62
CC(C)Cc1noc(COc2ccc(N(C)C(N)=O)cc2)n1 | 34.4
CCn1nc(C)c(CNCCn2cc(C)cn2)c1C | -4.91
O=C(c1ccc(O)nc1)N1CCN(C(=O)c2ccc(F)c(F)c2)CC1 | -10.3
CN(C(=O)c1cccc(OCC(F)F)n1)c1ccc2c(c1)CCO2 | 43
FC(F)(F)c1cc(NCCn2ncnn2)nc(-c2cccnc2)n1 | 18.9
CCC(C(=O)N1CCCSCC1)N1CCCC1=O (configuration not stated) | 6.27
Cc1cnn(CCNc2nc(C)cc(N(C)C)n2)c1 | 5.36
CNc1nc(CNC(=O)Nc2ccc(OC)cc2C)cs1 | -8.17
CCN(CC(=O)NC)S(=O)(=O)N1CCCCCC1 | 5.04
CCCc1nc(C)c(C(=O)NS(=O)(=O)c2ccc(C#N)cc2)s1 | -12

Structure (SMILES) | cytotoxicity at 10 µM [%]
O=C(c1ccco1)N1CCCC1C1CCN(Cc2ccccc2)CC1 (configuration not stated) | 0.821
CN(C)c1cc(C(=O)NCCc2n[nH]c(=O)[nH]2)ccn1 | -1.89
Cc1csc(N2CCN(Cc3cnc(C)s3)CC2C)n1 (configuration not stated) | 14.7
CCN1CC2(CC1=O)CN(C(=O)NC(C)C)CCN(S(C)(=O)=O)C2 (configuration not stated) | -3.67
CN1C(=O)C(c2cccnc2)CC12CCN(Cc1nccs1)CC2 (configuration not stated) | -1.16
O=C(c1ccco1)N1CCc2onc(Cn3cccn3)c2C1 | -1.22
Cc1nc2c(c(N3CCC(O)(CN4CCCC4)CC3)n1)CCN(C)CC2 | -2.84
CCN(CC)C(=O)[C@@H]1C[C@H](NC(=O)c2ccn(C(C)(C)C)c2)CN1C | -19.3
Cc1nc(C)n(CC(C)C(=O)N2CCC(N3CCC(O)CC3)CC2)n1 (configuration not stated) | 1.43
CC(c1nccs1)n1cc(-c2cc(CN3CCCCC3)cs2)nn1 (configuration not stated) | 1.22
Cc1cccc(C(=O)N2CCCC(c3nccn3Cc3cscn3)C2)n1 (configuration not stated) | -1.28
Cc1nc(-c2cccnc2)ncc1C(=O)N1CCC(c2ncc[nH]2)CC1 | 0.626
COc1ccc(NC(=O)N2CCC3(CC2)NC(=O)CC3C(=O)O)cc1Cl (configuration not stated) | -3.06
CN(Cc1cnccn1)C(=O)c1ccc(CSc2nnc[nH]2)o1 | 1.22
O=C(CCn1cccn1)N1CCC(C2CCN(c3ncccn3)CC2)C1 (configuration not stated) | 5.33
CS(=O)(=O)N1CCc2[nH]cnc2C12CCN(C(=O)c1cccnc1)CC2 | 2.62
Cc1cc(C(=O)N(C)C2CCN(C)C2)c2ccc(F)cc2n1 (configuration not stated) | -2.55
COc1ccc(Cn2cc(C(=O)N(C)Cc3cnccn3)nn2)cc1 | 9.81
Cc1ccccc1CN(Cc1ccncc1)CC(C)C | 11.9
CCC1CCCCN1S(=O)(=O)c1c(N)noc1C (configuration not stated) | 9.5
Cc1cnccc1N1CCCN(C(=O)CCCS(N)(=O)=O)CC1 | -18.7
Cc1nnc(CN(C)C2CCN(CCc3ccccn3)CC2)o1 | 1.04
Cc1cnn(CC2CCCN2Cc2nnc(C(C)C)o2)c1 (configuration not stated) | -20.3

Structure (SMILES) | cytotoxicity at 10 µM [%]
Cn1ncc2c(N3CCN(C(=O)c4ccsc4)CC3)ncnc21 | -9.27
CC(C(=O)NCc1ccc(N2CCCC2)nc1)n1cncn1 (configuration not stated) | -22.4
CCc1nc(C2CCCN2Cc2ccn(C)c(=O)c2)no1 (configuration not stated) | -4.25
CCN(CC)Cc1ccc(C(=O)N2CCN(CC(C)O)CC2)o1 (configuration not stated) | -9.65
CCc1nnc2n1CCN(C(=O)c1nc(-c3ccco3)sc1C)C2 | -1.19
CCN(CC)CC(=O)N1CCCC1Cn1cccn1 (configuration not stated) | -3.08
COc1ccc(S(=O)(=O)NCc2cccnc2N(C)C)cc1 | 5.32
CNC(=O)CS(=O)(=O)Cc1cc(Cl)c2c(c1)OCCO2 | -4.17
CCOc1ccccc1CNC1CCCN(Cc2noc(C)n2)C1 (configuration not stated) | -13.1
Cc1cccc(C2(CNC(=O)CO)CCCC2)c1 | -19.1
O=C1C(NS(=O)(=O)c2ccc(F)c(F)c2)CCN1Cc1ccccc1 (configuration not stated) | -2.81
Cc1cc(C)n(C2CN(CC(O)c3ccc(S(C)(=O)=O)cc3)C2)n1 (configuration not stated) | -12.9
CC(C)c1noc(CCCC(=O)NCC2CCS(=O)(=O)C2)n1 (configuration not stated) | -22.3
Cc1ccc(NC2CCN(C(=O)c3cccnc3N(C)C)CC2)nn1 | -12.1
c1ccc2c(OCCN3CCn4c(nnc4C4CC4)C3)cccc2c1 | -3.87
c1ccc(Cc2nnc(CN3CCn4c(nnc4C4CC4)C3)o2)cc1 | -0.192
CN(C)C1CCCN(C(=O)NCc2ccccc2-n2cccn2)C1 (configuration not stated) | -4.14
Cc1cc(C)cc(OCCN(C)C(=O)NC(C)c2nncn2C)c1 (configuration not stated) | -19.1
CCOc1ncccc1CNC(=O)NCCNC(=O)c1ccco1 | 1.16
Cc1cccc(C(=O)NCCCN2CCc3ccccc3C2)c1C | -4.71
CCc1noc(CN(Cc2cccs2)CC2CCCO2)n1 (configuration not stated) | -8.66
CCc1nccn1C1CCCN(C(=O)c2ccoc2C)C1 (configuration not stated) | -28
COc1cc(CNCc2c(C)nn(C)c2N(C)C)ccc1OCCO | -7.59

Structure (SMILES) | cytotoxicity at 10 µM [%]
Cc1cnn(CC2CN(Cc3nc(-c4ccccn4)no3)CCO2)c1 (configuration not stated) | -22.6
Cc1nn(C)c(Cl)c1C1CCCN1CC(=O)Nc1cccnc1 (configuration not stated) | -17.2
CC(=O)N1CCCN(C(=O)NC(C)Cn2cccn2)CC1 (configuration not stated) | -13
CCc1nc(CN(C)C2CCN(Cc3nnc(C4CCC4)o3)C2)no1 (configuration not stated) | 0.239
O=S(=O)(CCNC1CCc2ncnn2C1)c1ccc(Cl)cc1 (configuration not stated) | -32.2
O=C(Cc1cn2ccccc2n1)N1CCCC(n2cccn2)C1 (configuration not stated) | -5.16
Cn1ccc(CN2CCN(CC3CC3)CC2)cc1=O | -16.6
Cc1nc(CN(C)C2CCN(Cc3c(C)noc3C)C2)no1 (configuration not stated) | 6.66
Cc1noc(C(C)N2CCN(Cc3cccc(C#N)c3)CC2)n1 (configuration not stated) | -5.72
Cc1cccnc1NC(=O)NCc1ccc(N2CCNC(=O)C2)cc1 | -8.85
CN(Cc1nc(N2CCCC2)ncc1-c1ccncc1)C(=O)C(C)(C)C | 6.58
Cc1ncc(CN2CCCC(O)(c3ccc(F)cc3)CC2)n1C (configuration not stated) | -4.04
Cn1nc(COCC2CC2)c2c1CN(CC1CC1)CC2 | 13.8
CCC(=O)N1CC[C@H]2[C@H](C[C@@H](Cn3cccn3)N2c2nccs2)C1 | 5.68
CN1CCc2ncc(CNc3cc(N(C)C)ncn3)n2CC1 | 0.749
CC(C)CCN1C2(CCN(C(=O)CN(C)C)C2)c2ccccc2S1(=O)=O (configuration not stated) | -4.14
CN(C)C(=O)[C@@H]1C[C@@H]2CCN(C3CCOCC3)C[C@H]2O1 | 7.86
COCc1n[nH]c2c1CN(C(=O)c1ccncc1)C2 | 16.6
Cc1cccc(CN2C[C@@H]3C[C@H](C(=O)NCc4cccnc4)[C@H](C2)O3)c1 | -5.98
O=C(CSc1ncccn1)N1C[C@@H]2CC[C@H]1CN(Cc1ccncc1)C2 | -13

Source: ChEMBL document CHEMBL4513216, “Probing the Open Global Health Chemical Diversity Library for Multistage-Active Starting Points for Next-Generation Antimalarials” (ACS Infect Dis, 2020)
